# IDH1 mut inh – inhibitors of human IDH1 R132H. actives 0.18% (n = 70,000). IDH1 R132H reductase, diaphorase/resazurin fluorescence, 60 min. inhibition, % at 10 µM; in the data active = inhibition above about 34%; inconclusive = no clear call, values can overlap the other calls; inactive = below about 11%;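 also: 0% = DMSO and 100% = no enzyme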
# KDM4C inh – KDM4C (human) demethylase inhibition; GST-KDM4C 2-372, H3K9me3 peptide, LANCE TR-FRET; inhibition, % at 12.5 µM; actives 0.15% (n = 96,000); AID 720574;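 active = mean replicate inhibition above about 25%, with at least 55% of replicates also reaching it, limit read from the data, passing the limit was not always enough; inconclusive = only one of those two conditions met; inactive = neither condition met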
# Target sequence (Q9H3R0 2-372 limits assumed): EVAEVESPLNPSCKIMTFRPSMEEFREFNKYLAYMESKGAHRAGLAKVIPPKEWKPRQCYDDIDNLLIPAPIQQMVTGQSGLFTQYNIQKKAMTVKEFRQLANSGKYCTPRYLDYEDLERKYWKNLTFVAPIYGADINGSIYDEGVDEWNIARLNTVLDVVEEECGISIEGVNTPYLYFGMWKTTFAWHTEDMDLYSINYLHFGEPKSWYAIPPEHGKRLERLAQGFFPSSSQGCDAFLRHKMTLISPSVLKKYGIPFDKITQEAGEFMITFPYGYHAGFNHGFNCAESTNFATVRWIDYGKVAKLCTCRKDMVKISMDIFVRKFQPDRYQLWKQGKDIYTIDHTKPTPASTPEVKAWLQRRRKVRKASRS
#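 reagent = H3K9me3 peptide substrate, Fe(II), 2-oxoglutarate | system = GST-tagged GASC-1 (JMJD2C) catalytic fragment, aa 2-372 | amount = enzyme final amount 10 nM | read-out = Fall in 671/618 emission ratio as inhibition | medium = HEPES buffer, pH 7.5, plus ascorbate | schedule = 30 min reaction, 60 min detection, RT | measured by = LANCE TR-FRET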
# Pf Dd2 growth – P. falciparum Dd2 growth inhibition. SYBR Green, 72 h; active compounds read low. activity change, % at 10 µM. actives 2.3% (n = 94,000); in the data active = activity change below about -80%; inconclusive = no clear call, values can overlap the other calls
# T cruzi growth-1 – blocks T. cruzi growth in NIH3T3 culture; actives 5.9% (n = 77,000); AID 624255; inhibition, % at 8.34 µM; T. cruzi beta-gal in NIH3T3, GalScreen luminescence, 90 h;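 active = mean inhibition above about 93%, with at least 55% of replicates each passing it, limit read from the data, passing the limit was not always enough; inconclusive = only one of those two conditions holds; inactive = neither condition holds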
# T cruzi growth-2 – blocks T. cruzi growth in NIH3T3 host cells | inhibition, % at 8.35 µM | T. cruzi beta-gal in NIH3T3, GalScreen luminescence, 90 h | AID 651739 | actives 72% (n = 5,600) | shares compounds with T cruzi growth-1;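 active = mean replicate inhibition above about 95% and at least 55% of replicates individually reaching it, limit read from the data; inconclusive = only one of the two criteria is met; inactive = neither criterion is met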
# T cruzi growth-3 – blocks T. cruzi growth in NIH3T3 host cells; actives 21% (n = 5,600); T. cruzi beta-gal in NIH3T3, GalScreen luminescence, 90 h; inhibition, % at 2.09 µM; AID 651740; shares compounds with T cruzi growth-1;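 active = mean inhibition above about 95%, with at least 55% of replicates also reaching it, limit read from the data; inconclusive = meets just one of the two conditions; inactive = meets neither condition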;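 also: plate controls were neutral control median for no effect and positive control median for full effect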
# NIH3T3 tox – kills mouse NIH/3T3 fibroblasts | actives 14% (n = 5,600) | AID 651742 | shares compounds with T cruzi growth-1 | NIH/3T3 viability, CellTiter-Glo ATP luminescence, 90 h | cytotoxicity (signal decrease), % at 8.35 µM;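 active = mean signal decrease across replicates above about 35% based on untreated-well scatter, with enough replicates individually passing, limit read from the data; inconclusive = no rule stated though some were filed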;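 also: 0% = median of neutral control wells and 100% = median of positive control wells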
# NIH3T3 tox 2 – cytotoxicity in mouse NIH/3T3 fibroblasts. inhibition, % at 24.9 µM. AID 651744. actives 56% (n = 5,600). shares compounds with T cruzi growth-1. NIH/3T3 viability, CellTiter-Glo ATP luminescence, 90 h;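 active = mean loss of cell viability signal at or above a set limit, and enough replicates individually reaching it; inconclusive = meets only the mean limit or only the replicate share; inactive = meets neither condition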;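 also: 0% = median of neutral control wells and 100% = median of positive control wells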
# Starred values were filed as active, the others as inactive; ? = inconclusive; · = no result shown. Most compounds without a hit are left out; they make up all but 5.9% or so of the library.
SMILES,IDH1 mut inh,KDM4C inh,Pf Dd2 growth,T cruzi growth-1,T cruzi growth-2,T cruzi growth-3,NIH3T3 tox,NIH3T3 tox 2
CN1C(=O)c2cc(NC(=O)c3cccc(Cl)c3)ccc2OC[C@@H]2O[C@@H](CC(=O)NC3CCCCC3)CC[C@H]21,·,3,-7,96*,?,43,9,?
C[C@@H]1CCCCO[C@@H](CN(C)C(=O)CCC(F)(F)F)[C@@H](C)CN([C@H](C)CO)C(=O)c2cc(NS(=O)(=O)c3ccccc3)ccc2O1,-2,-3,-4,-5,·,·,·,·
O=C(NC1CCCC1)N1CCCCN2[C@@H](CO)[C@@H](c3ccc(-c4ccncc4)cc3)[C@@H]2C1,·,0,8,105*,97*,42,11,-9
C[C@@H]1CN([C@H](C)CO)C(=O)c2cccc(NC(=O)NC3CCCCC3)c2O[C@H]1CN(C)C(=O)Nc1cccc2ccccc12,1,0,-10,49,·,·,·,·
COc1ccc(-c2ccc([C@H]3[C@@H](CO)N4CCCCN(CC5CCOCC5)C[C@H]34)cc2)cc1,·,0,-32,101*,94,67,19,96*
Cc1ccc(S(=O)(=O)N(C)C[C@H]2OCCCC[C@H](C)Oc3ccc(NS(=O)(=O)c4cccs4)cc3C(=O)N([C@H](C)CO)C[C@H]2C)cc1,·,-2,-75,109*,103*,16,-37,-15
Cc1ccc(S(=O)(=O)N(C)C[C@@H]2OCCCC[C@@H](C)Oc3ccc(NS(=O)(=O)c4cccs4)cc3C(=O)N([C@@H](C)CO)C[C@@H]2C)cc1,·,-1,-74,103*,104*,70,12,-2
C[C@@H]1CN([C@@H](C)CO)C(=O)c2cc(NC(=O)Cc3ccccc3)ccc2O[C@@H](C)CCCCO[C@H]1CN(C)CC1CCCCC1,·,-1,-39,116*,109*,59,1,58*
C[C@@H]1CCCCO[C@H](CN(C)C(=O)Nc2ccccc2)[C@H](C)CN([C@@H](C)CO)C(=O)c2cc(NS(=O)(=O)c3ccc(Cl)cc3)ccc2O1,1,1,-74,?,101*,77,-2,-4
C[C@@H]1CN([C@H](C)CO)C(=O)c2cc(NC(=O)C3CCCCC3)ccc2O[C@@H](C)CCCCO[C@@H]1CN(C)Cc1ccc(C(F)(F)F)cc1,·,-2,-35,?,93,113*,-5,-20
CC(C)NC(=O)N(C)C[C@@H]1Oc2c(NC(=O)Nc3ccc4c(c3)OCO4)cccc2C(=O)N([C@H](C)CO)C[C@H]1C,1,0,25,-3,·,·,·,·
C[C@@H]1CN([C@@H](C)CO)C(=O)c2cc(C3=CCCCC3)cnc2O[C@@H]1CN(C)Cc1ccccc1,-1,0,13,?,100*,33,-9,48*
CS(=O)(=O)Nc1ccc2c(c1)[C@@H]1C[C@@H](CC(=O)NCc3ccncc3)O[C@H](CO)[C@@H]1O2,-1,0,-14,117*,-7,-18,8,4
CCCNC(=O)N1CC[C@@H]2[C@H]1c1cc(-c3ccccc3)ccc1N(C)[C@H]2CO,·,4,-4,?,108*,104*,8,12
C[C@@H]1CN([C@H](C)CO)C(=O)c2cc(NC(=O)Cn3cnnn3)ccc2O[C@@H]1CN(C)Cc1ccc(-c2ccccc2)cc1,0,0,4,31,·,·,·,·
COc1ccc(S(=O)(=O)N(C)C[C@H]2OCCCC[C@H](C)Oc3ccc(NC(=O)Nc4ccccc4)cc3C(=O)N([C@@H](C)CO)C[C@@H]2C)cc1,4,7,-76,105*,110*,67,18,8
CC(C)CC#Cc1ccc2c(c1)O[C@@H](CN(C)C(=O)c1ccncc1)[C@H](C)CN([C@@H](C)CO)S2(=O)=O,2,19,0,94,·,·,·,·
C[C@@H]1CN([C@@H](C)CO)S(=O)(=O)c2ccc(C#CC3CC3)cc2O[C@@H]1CN(C)C(=O)C1CCC1,·,1,12,66,·,·,·,·
O=C(Nc1ccccc1F)N1CCCCN2[C@H](CO)[C@@H](c3ccc(/C=C/c4ccccc4)cc3)[C@@H]2C1,·,-2,-9,112*,98*,101*,12,105*
C[C@H]1CN([C@@H](C)CO)S(=O)(=O)c2ccc(C3=CCCCC3)cc2O[C@@H]1CN(C)Cc1cncnc1,2,2,-22,102*,102*,63,55*,69*
C[C@H](O)C#Cc1ccc([C@@H]2[C@@H](CO)N3CCCCN(S(=O)(=O)Cc4ccccc4)C[C@@H]23)cc1,·,1,-40,54,·,·,·,·
CC(=O)N(C)C[C@@H]1Oc2ncc(C#Cc3cccnc3)cc2C(=O)N([C@H](C)CO)C[C@@H]1C,5,-1,11,37,·,·,·,·
CCCNC(=O)N1C[C@H]2[C@@H](c3ccccc31)[C@@H](CO)N2C(=O)NC(C)C,·,-1,7,2,·,·,·,·
CCCC#Cc1ccc2c(c1)O[C@H](CN(C)S(=O)(=O)c1cccc(F)c1)[C@@H](C)CN([C@@H](C)CO)S2(=O)=O,-2,-3,-36,114*,100*,117*,0,104*
C[C@@H]1CN([C@@H](C)CO)C(=O)c2cccc(NC(=O)CCCCCC(=O)Nc3ccccc3N)c2O[C@@H]1CN(C)Cc1ccncc1,0,-1,-2,·,·,·,·,·
SMILES,IDH1 mut inh,KDM4C inh,Pf Dd2 growth,T cruzi growth-1,T cruzi growth-2,T cruzi growth-3,NIH3T3 tox,NIH3T3 tox 2
C[C@H](CO)N1C[C@H](C)[C@@H](CN(C)Cc2ccc3c(c2)OCO3)Oc2c(NC(=O)c3ccncc3)cccc2C1=O,-1,10,3,99*,104*,89,-1,35*
CC(C)C#Cc1ccc2c(c1)O[C@@H](CN(C)C(=O)c1ccncc1)[C@@H](C)CN([C@H](C)CO)S2(=O)=O,2,-1,-11,107*,102*,?,27,42*
C[C@@H]1CN([C@H](C)CO)C(=O)c2cc(NC(=O)Nc3ccccc3)ccc2O[C@@H](C)CCCCO[C@@H]1CN(C)C(=O)CCC(F)(F)F,-6,-1,-23,-15,·,·,·,·
C[C@H](CO)N1C[C@H](C)[C@@H](CN(C)S(=O)(=O)c2ccc(F)cc2)Oc2c(NC(=O)Nc3ccc(C(F)(F)F)cc3)cccc2C1=O,-1,-1,11,·,·,·,·,·
CN1C(=O)c2cc(NC(=O)c3cnccn3)ccc2OC[C@@H]2O[C@H](CC(=O)N[C@H]3CCN(Cc4ccccc4)C3)CC[C@H]21,·,0,-20,81,·,·,·,·
Cc1cc(C(=O)Nc2cccc3c2O[C@H](CN(C)CC2CC2)[C@H](C)CN([C@@H](C)CO)C3=O)n(C)n1,2,3,8,1,·,·,·,·
